ChEMBL document CHEMBL4339225, “Self-assembling Releasable Thiocolchicine-Diphenylbutenylaniline Conjugates” (ACS Med Chem Lett, 2019)

What was measured:
HeLa = experiment: Antiproliferative activity against human HeLa cells assessed as reduction in cell number incubated for 72 hrs; type: functional
HepG2 = experiment: Antiproliferative activity against human HepG2 cells assessed as reduction in cell number incubated for 72 hrs; type: functional; conditions: HepG2, 72 h
[1] = Drug level treated with 9-[4-(1,2-Diphenyl-but-1-enyl)-phenylcarbamoyl]-nonanoic acid 3-{2-acetoxy-5-[((S)-1,2,3-trimethoxy-10-methylsulfanyl-9-oxo-5,6,7,9-tetrahydro-benzo[a]heptalen-7-ylcarbamoyl)-methylcarbamoyloxymethyl]-phenyl}-propyl ester assessed as porcine pancreas lipase type 2-mediated compound formation in presence of pH 7 phosphate buffer by reversed-phase HPLC; type: ADME, Sus scrofa; conditions: pig
Method in brief: (§1)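 Analytical-scale incubation was run overnight in 15:85 DMSO/phosphate buffer (20 mM, pH 7) with 1% n-BuOH and porcine pancreatic lipase. Starting-material hydrolysis and released products were quantified by reversed-phase HPLC.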

[2] = Drug level treated with 4-{3-[4-(1,2-Diphenyl-but-1-enyl)-phenylcarbamoyl]-propyldisulfanyl}-butyric acid 3-{2-acetoxy-5-[((S)-1,2,3-trimethoxy-10-methylsulfanyl-9-oxo-5,6,7,9-tetrahydro-benzo[a]heptalen-7-ylcarbamoyl)-methylcarbamoyloxymethyl]-phenyl}-propyl ester assessed as Celite-supported formulation of Pseudomonas cepacia lipase PS-mediated compound formation in presence of pH 7 phosphate buffer by reversed-phase HPLC; type: ADME
[3] = Self-assembling property assessed as polydispersity index by dynamic light scattering method; type: physicochemical
[4] = Stability assessed as porcine pancreas lipase type 2-mediated drug hydrolysis in presence of pH 7 phosphate buffer by reversed-phase HPLC; type: ADME, Sus scrofa; conditions: pig, porcine pancreas lipase type 2, pH 7; read-out: Drug degradation; method in brief: as §1
[5] = Colloidal stability of the compound in nanoparticle form at 0.5 mg/mL at acidic pH conditions; type: physicochemical
Method in brief: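 Zeta potential was measured against pH at 0.5 mg/mL nanoparticle concentration and fixed ionic strength (1 mM KCl). pH was adjusted across 2–12 with 0.1 M NaOH or HCl. Hydrodynamic diameter was also followed over the same range.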

[6] = Colloidal stability of the compound in nanoparticle form in Ph 7 PBS at 0.5 mg/mL in presence of 10 to 100 mM KCl; type: physicochemical; conditions: buffer
Method in brief: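 Nanoparticles were held at 0.5 mg/mL in PBS buffered to pH 7.4, with KCl at 0, 10, 25, 50 and 100 mM. Zeta potential and hydrodynamic diameter were recorded at each ionic strength.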

[7] = Self-assembling property assessed as zeta potential by dynamic light scattering method; type: physicochemical
[8] = Self-assembling property assessed as hydrodynamic diameter by dynamic light scattering method; type: physicochemical
[9] = Drug metabolism assessed as porcine pancreas lipase type 2-mediated 10-(4-(1,2-diphenylbut-1-enyl)phenylamino)-10-oxodecanoic acid formation in presence of pH 7 phosphate buffer by reversed-phase HPLC; type: ADME, Sus scrofa; conditions: pig; method in brief: as §1
MCF7 = experiment: Antiproliferative activity against human MCF7 cells assessed as reduction in cell number incubated for 72 hrs; type: functional; conditions: MCF7, 72 h
[10] = Drug metabolism assessed as Celite-supported formulation of Pseudomonas cepacia lipase PS-mediated 4-((4-(4-(1,2-diphenylbut-1-enyl)phenylamino)-4-oxobutyl)disulfanyl)butanoic acid formation in presence of pH 7 phosphate buffer by reversed-phase HPLC; type: ADME
[11] = Stability assessed as Celite-supported formulation of Pseudomonas cepacia lipase PS-mediated drug hydrolysis in presence of pH 7 phosphate buffer by reversed-phase HPLC; type: ADME; conditions: read-out: Drug degradation
[12] = Drug metabolism assessed as Celite-supported formulation of Pseudomonas cepacia lipase PS-mediated 2-Amino-N-((S)-1,2,3-trimethoxy-10-methylsulfanyl-9-oxo-5,6,7,9-tetrahydro-benzo[a]heptalen-7-yl)-acetamide trifluoroacetic acid formation in presence of pH 7 phosphate buffer by reversed-phase HPLC; type: ADME

What does the source list for `CC/C(=C(\c1ccccc1)c1ccc(N)cc1)c1ccccc1`?
GI50 (HeLa): > 30 µM; GI50 (HepG2): 28.2 µM; Drug uptake [1]: Active; Drug uptake [2]: Active

Which GI50 (HeLa) does the source give for `CC/C(=C(\c1ccccc1)c1ccc(NC(=O)CCCCCCCCC(=O)OCCCc2cc(COC(=O)NCC(=O)N[C@H]3CCc4cc(OC)c(OC)c(OC)c4-c4ccc(SC)c(=O)cc43)ccc2OC(C)=O)cc1)c1ccccc1` here?
The GI50 was 4.2 µM.

And the GI50 (HepG2)?
Its GI50 is > 30 µM.

And the Activity_index [3]?
The Activity_index was 0.17.

And the metabolised [4]?
Its metabolised is 85%.

And the Stability [5]?
The Stability was “Unstable”.

And the Stability [6]?
Its Stability is “Stable”.

And the Activity [7]?
Its Activity is -33.51 mV.

What about the Activity [8] of the same compound?
The Activity was 412.9 nm.

What about the Drug metabolism [9] of the same compound?
The Drug metabolism was “Metabolite_Detected”.

What about the GI50 (MCF7) of the same compound?
Its GI50 is 0.87 µM.

With `CC/C(=C(\c1ccccc1)c1ccc(NC(=O)CCCSSCCCC(=O)O)cc1)c1ccccc1` as the compound, how does the GI50 (HeLa) read?
Its GI50 is > 30 µM.

What about the GI50 (HepG2) of the same compound?
The GI50 was > 30 µM.

What about the GI50 (MCF7) of the same compound?
Its GI50 is > 30 µM.

For `COc1cc2c(c(OC)c1OC)-c1ccc(SC)c(=O)cc1[C@@H](NC(=O)CN)CC2`, which Drug uptake [1] is on record?
The Drug uptake was “Active”.

What about the Drug uptake [2] of the same compound?
Its Drug uptake is “Active”.

With `CC/C(=C(\c1ccccc1)c1ccc(NC(=O)CCCCCCCCC(=O)O)cc1)c1ccccc1` as the compound, how does the GI50 (HeLa) read?
The GI50 was > 30 µM.

What about the GI50 (HepG2) of the same compound?
The GI50 was 25.6 µM.

And the Drug uptake [1]?
Its Drug uptake is “Active”.

What about the GI50 (MCF7) of the same compound?
Its GI50 is > 30 µM.

With `CC/C(=C(\c1ccccc1)c1ccc(NC(=O)CCCSSCCCC(=O)OCCCc2cc(COC(=O)NCC(=O)N[C@H]3CCc4cc(OC)c(OC)c(OC)c4-c4ccc(SC)c(=O)cc43)ccc2OC(C)=O)cc1)c1ccccc1` as the compound, how does the GI50 (HeLa) read?
Its GI50 is 2.8 µM.

What about the GI50 (HepG2) of the same compound?
Its GI50 is > 30 µM.

And the Activity_index [3]?
Its Activity_index is 0.147.

What about the Drug metabolism [10] of the same compound?
The Drug metabolism was “Metabolite_Detected”.

What about the Stability [5] of the same compound?
Its Stability is “Unstable”.

And the Stability [6]?
The Stability was “Stable”.

And the metabolised [11]?
Its metabolised is 88%.

And the Activity [7]?
The Activity was -46.47 mV.

What about the Drug metabolism [12] of the same compound?
The Drug metabolism was “Metabolite_Detected”.

What about the Activity [8] of the same compound?
Its Activity is 344 nm.

What about the GI50 (MCF7) of the same compound?
The GI50 was 0.71 µM.
